pIC50: −log10 of the molar value.
Assays:
[1] = tested on: HCC1806; experiment: Cytotoxicity against human HCC1806 cells assessed as inhibition of cell viability incubated for 48 hrs by MTT assay; assay type: functional, cell-based; details: HCC1806, 48 h
Method in brief: (§1)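 Log-phase cells seeded at 5 × 10^4 cells per mL in 96-well plates, cultured overnight at 37 °C, 5% CO2, then treated at 100, 50, 25, 12.5 and 6.25 μmol L−1, triplicate wells per concentration, for 48 h. MTT (20 μL of 5 mg ml−1) added for 4 h; after centrifugation the medium was removed and the formazan dissolved in DMSO. A570 was read and IC50 calculated. Cisplatin served as positive control.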

[2] = tested on: A549; experiment: Cytotoxicity against human A549 cells assessed as inhibition of cell viability incubated for 48 hrs by MTT assay; assay type: functional, cell-based; details: A549, 48 h; method in brief: as §1
[3] = tested on: HeLa; experiment: Cytotoxicity against human HeLa cells assessed as inhibition of cell viability incubated for 48 hrs by MTT assay; assay type: functional, cell-based; method in brief: as §1
[4] = tested on: HCC1806; experiment: Induction of apoptosis in human HCC1806 cells assessed as proportion of late apoptotic cells at 3 uM incubated for 24 hrs by AnnexinV-FITC/PI staining based flow cytometry (reference value: 5.29 %); assay type: functional
[5] = tested on: HCC1806; experiment: Induction of apoptosis in human HCC1806 cells assessed as proportion of early apoptotic cells at 6 uM incubated for 24 hrs by AnnexinV-FITC/PI staining based flow cytometry (reference value: 5.32 %); assay type: functional
[6] = tested on: HCC1806; experiment: Induction of apoptosis in human HCC1806 cells assessed as proportion of necrotic cells at 6 uM incubated for 24 hrs by AnnexinV-FITC/PI staining based flow cytometry (reference value: 3.40 %); assay type: functional
[7] = tested on: HCC1806; experiment: Induction of apoptosis in human HCC1806 cells assessed as proportion of late apoptotic cells at 6 uM incubated for 24 hrs by AnnexinV-FITC/PI staining based flow cytometry (reference value: 5.29 %); assay type: functional
[8] = target: Vascular endothelial growth factor receptor 2 (Homo sapiens) (UniProt P35968); experiment: Inhibition of VEGFR-2 (unknown origin) at 25 uM incubated for 90 mins by Kinase-Glo MAX reagent based luminescence analysis relative to control
Method in brief: (§2)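 A VEGFR-2 (KDR) kinase kit was used. Compound was made in DMSO and diluted in 1× kinase buffer 1, with matched DMSO in all wells. Master mix and compound were combined, and the reaction was started with diluted VEGFR-2 kinase, then incubated at 30 °C for 45 min. Kinase-Glo MAX reagent was added for 15 min at room temperature before luminescence was read. Blank and positive-control wells were included.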

[9] = tested on: HCC1806; experiment: Induction of apoptosis in human HCC1806 cells assessed as proportion of necrotic cells at 3 uM incubated for 24 hrs by AnnexinV-FITC/PI staining based flow cytometry (reference value: 3.40 %); assay type: functional
[10] = tested on: HCC1806; experiment: Induction of apoptosis in human HCC1806 cells assessed as proportion of viable cells at 3 uM incubated for 24 hrs by AnnexinV-FITC/PI staining based flow cytometry (reference value: 86.0 %); assay type: functional
[11] = tested on: HCC1806; experiment: Induction of apoptosis in human HCC1806 cells assessed as proportion of viable cells at 6 uM incubated for 24 hrs by AnnexinV-FITC/PI staining based flow cytometry (reference value: 86.0 %); assay type: functional
[12] = target: Vascular endothelial growth factor receptor 2 (Homo sapiens) (UniProt P35968); experiment: Inhibition of VEGFR-2 (unknown origin) at 50 uM incubated for 90 mins by Kinase-Glo MAX reagent based luminescence analysis relative to control
[13] = target: Vascular endothelial growth factor receptor 2 (Homo sapiens) (UniProt P35968); experiment: Inhibition of VEGFR-2 (unknown origin) at 100 uM incubated for 90 mins by Kinase-Glo MAX reagent based luminescence analysis relative to control; method in brief: as §2
[14] = tested on: HCC1806; experiment: Induction of apoptosis in human HCC1806 cells assessed as proportion of early apoptotic cells at 3 uM incubated for 24 hrs by AnnexinV-FITC/PI staining based flow cytometry (reference value: 5.32 %); assay type: functional

Chain of Vascular endothelial growth factor receptor 2 (Homo sapiens) (P35968 whole entry): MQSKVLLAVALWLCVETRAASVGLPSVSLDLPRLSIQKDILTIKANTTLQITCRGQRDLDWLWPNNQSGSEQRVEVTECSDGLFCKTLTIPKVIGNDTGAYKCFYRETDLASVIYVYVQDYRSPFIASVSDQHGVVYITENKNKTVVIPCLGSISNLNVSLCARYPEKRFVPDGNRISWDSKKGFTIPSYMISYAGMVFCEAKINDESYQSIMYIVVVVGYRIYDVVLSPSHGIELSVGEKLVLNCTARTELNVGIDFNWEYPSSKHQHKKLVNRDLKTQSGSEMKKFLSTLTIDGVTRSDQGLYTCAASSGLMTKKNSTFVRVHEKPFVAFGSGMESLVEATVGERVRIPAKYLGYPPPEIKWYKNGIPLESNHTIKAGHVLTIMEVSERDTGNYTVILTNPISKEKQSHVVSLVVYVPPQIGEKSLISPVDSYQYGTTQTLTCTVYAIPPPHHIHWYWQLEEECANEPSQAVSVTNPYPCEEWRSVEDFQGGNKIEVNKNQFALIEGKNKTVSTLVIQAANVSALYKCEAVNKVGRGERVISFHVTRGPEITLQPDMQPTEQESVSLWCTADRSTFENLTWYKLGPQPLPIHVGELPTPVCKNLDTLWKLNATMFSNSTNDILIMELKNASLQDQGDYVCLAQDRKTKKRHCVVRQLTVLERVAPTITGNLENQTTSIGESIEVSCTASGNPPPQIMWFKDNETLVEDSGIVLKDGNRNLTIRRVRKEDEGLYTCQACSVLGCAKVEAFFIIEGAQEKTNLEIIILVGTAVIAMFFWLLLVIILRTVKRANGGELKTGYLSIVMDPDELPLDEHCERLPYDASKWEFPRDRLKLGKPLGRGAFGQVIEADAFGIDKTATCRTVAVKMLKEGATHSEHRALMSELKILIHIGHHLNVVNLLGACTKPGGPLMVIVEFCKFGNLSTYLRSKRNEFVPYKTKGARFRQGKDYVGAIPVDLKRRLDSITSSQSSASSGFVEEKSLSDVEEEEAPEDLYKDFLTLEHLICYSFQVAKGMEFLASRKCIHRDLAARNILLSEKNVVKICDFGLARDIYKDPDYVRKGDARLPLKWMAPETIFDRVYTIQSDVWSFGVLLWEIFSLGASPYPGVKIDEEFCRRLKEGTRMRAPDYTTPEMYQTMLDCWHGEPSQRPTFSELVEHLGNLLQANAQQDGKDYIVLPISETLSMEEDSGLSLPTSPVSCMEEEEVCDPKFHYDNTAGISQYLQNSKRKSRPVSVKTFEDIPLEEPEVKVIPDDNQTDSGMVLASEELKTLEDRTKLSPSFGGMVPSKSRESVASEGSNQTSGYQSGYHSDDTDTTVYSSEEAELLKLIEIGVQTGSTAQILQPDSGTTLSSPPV

Molecule `COc1cc2ncnc(Nc3ccc4oc(C(=O)/C=C/c5ccccc5)cc4c3)c2cc1OC` has a pIC50 [1] of 5.15, a pIC50 [2] of 4.66 and a pIC50 [3] of 5.50.

With `COc1cc2ncnc(Nc3ccc4oc(C(=O)/C=C/c5c[nH]c6ccccc56)cc4c3)c2cc1OC` the pIC50 [1] was 5.02, the pIC50 [2] was < 4.60 and the pIC50 [3] was 5.31.

With `COc1cc2ncnc(Nc3ccc4oc(C(=O)/C=C/c5ccc(O)cc5)cc4c3)c2cc1OC` the pIC50 [1] was 5.18, the pIC50 [2] was 5.20 and the pIC50 [3] was 5.21.

For `COc1cc2ncnc(Nc3ccc4oc(C(=O)/C=C/c5c[nH]c6ccc(Br)cc56)cc4c3)c2cc1OC`, the pIC50 [1] was < 4.60, the pIC50 [2] was < 4.60 and the pIC50 [3] was < 4.60.

With `COc1cc2ncnc(Nc3ccc4oc(C(=O)/C=C/c5ccc(Br)cc5)cc4c3)c2cc1OC` the pIC50 [1] was 4.73, the pIC50 [2] was < 4.60 and the pIC50 [3] was 4.61.

With `COc1cc2ncnc(Nc3ccc4oc(C(=O)/C=C/c5cccs5)cc4c3)c2cc1OC` the pIC50 [1] was < 4.60, the pIC50 [2] was < 4.60 and the pIC50 [3] was < 4.60.

With `COc1cc2ncnc(Nc3ccc4oc(C(=O)/C=C/c5cc6ccccc6o5)cc4c3)c2cc1OC` the pIC50 [1] was 4.77, the pIC50 [2] was < 4.60 and the pIC50 [3] was < 4.60.

With `COc1cc2ncnc(Nc3ccc4oc(C(=O)/C=C/c5ccc(F)c(F)c5)cc4c3)c2cc1OC` the pIC50 [1] was 4.78, the pIC50 [2] was < 4.60 and the pIC50 [3] was < 4.60.

In the case of `COc1cc2ncnc(Nc3ccc4oc(C(=O)/C=C/c5ccc(N6CCOCC6)cc5)cc4c3)c2cc1OC`, the pIC50 [1] was < 4.60, the pIC50 [2] was < 4.60 and the pIC50 [3] was < 4.60.

With `COc1cc2ncnc(Nc3ccc4oc(C(=O)/C=C/c5ccc(-n6cccn6)cc5)cc4c3)c2cc1OC` the pIC50 [1] was < 4.60, the pIC50 [2] was < 4.60 and the pIC50 [3] was < 4.60.

`COc1cc2ncnc(Nc3ccc4oc(C(=O)/C=C/c5ccc(Cl)cc5)cc4c3)c2cc1OC` was tested, and the pIC50 [1] was < 4.60, the pIC50 [2] was < 4.60 and the pIC50 [3] was < 4.60.

`COc1cc2ncnc(Nc3ccc4oc(C(=O)/C=C/c5ccc(C)o5)cc4c3)c2cc1OC` was tested, and the pIC50 [1] was < 4.60, the pIC50 [2] was < 4.60 and the pIC50 [3] was < 4.60.

`COc1cc2ncnc(Nc3ccc4oc(C(=O)/C=C/c5ccncc5)cc4c3)c2cc1OC` was tested, and the pIC50 [1] was 5.19, the pIC50 [2] was < 4.60 and the pIC50 [3] was 5.20.

For `COc1cc2ncnc(Nc3ccc4oc(C(=O)/C=C/c5ccc(N(C)C)cc5)cc4c3)c2cc1OC`, the pIC50 [1] was < 4.60, the pIC50 [2] was < 4.60 and the pIC50 [3] was < 4.60.

In the case of `COc1cc2ncnc(Nc3ccc4oc(C(=O)/C=C/c5ccc(N6CCN(C)CC6)cc5)cc4c3)c2cc1OC`, the pIC50 [1] was < 4.60, the pIC50 [2] was < 4.60 and the pIC50 [3] was < 4.60.

In the case of `COc1cc2ncnc(Nc3ccc4oc(C(=O)/C=C/c5ccccn5)cc4c3)c2cc1OC`, the pIC50 [1] was < 4.60, the pIC50 [2] was < 4.60 and the pIC50 [3] was < 4.60.

In the case of `COc1ccc(/C=C/C(=O)c2cc3cc(Nc4ncnc5cc(OC)c(OC)cc45)ccc3o2)cc1OC`, the pIC50 [1] was < 4.60, the pIC50 [2] was < 4.60 and the pIC50 [3] was < 4.60.

`COc1cc(/C=C/C(=O)c2cc3cc(Nc4ncnc5cc(OC)c(OC)cc45)ccc3o2)cc(OC)c1` showed an Activity [4] of 9.05%, an Activity [5] of 12.8% and a pIC50 [1] of 5.23. For the same molecule, the pIC50 [2] was < 4.60, the Activity [6] was 10% and the Activity [7] was 29.4%. For the same molecule, the inhibition [8] was 10%, the pIC50 [3] was 5.25 and the Activity [9] was 6.44%. For the same molecule, the Activity [10] was 77.6%, the Activity [11] was 47.7% and the inhibition [12] was 16%. It also gave an inhibition [13] of 38% and an Activity [14] of 6.91%.

Source: ChEMBL document CHEMBL6114937, “Synthesis and anti-tumor activity of new benzofuran-based chalcone derivatives as potent VEGFR-2 inhibitors” (RSC Med Chem, 2025)
